The text below walks through data of ChEMBL document CHEMBL1145963, “Identification, synthesis, and activity of novel blockers of the voltage-gated potassium channel Kv1.5” (J Med Chem, 2003).

As usually defined, the inhibition is how much of the control response was suppressed. Low readings indicate a response near the control, high ones a response far below the control. The IC50 is the concentration needed to halve the response being measured.

Values joined by “and” are separate entries in the source; they are usually repeats but may differ in a detail not shown here. Identical values can stand only once.

T1 sequence (P22460 whole entry): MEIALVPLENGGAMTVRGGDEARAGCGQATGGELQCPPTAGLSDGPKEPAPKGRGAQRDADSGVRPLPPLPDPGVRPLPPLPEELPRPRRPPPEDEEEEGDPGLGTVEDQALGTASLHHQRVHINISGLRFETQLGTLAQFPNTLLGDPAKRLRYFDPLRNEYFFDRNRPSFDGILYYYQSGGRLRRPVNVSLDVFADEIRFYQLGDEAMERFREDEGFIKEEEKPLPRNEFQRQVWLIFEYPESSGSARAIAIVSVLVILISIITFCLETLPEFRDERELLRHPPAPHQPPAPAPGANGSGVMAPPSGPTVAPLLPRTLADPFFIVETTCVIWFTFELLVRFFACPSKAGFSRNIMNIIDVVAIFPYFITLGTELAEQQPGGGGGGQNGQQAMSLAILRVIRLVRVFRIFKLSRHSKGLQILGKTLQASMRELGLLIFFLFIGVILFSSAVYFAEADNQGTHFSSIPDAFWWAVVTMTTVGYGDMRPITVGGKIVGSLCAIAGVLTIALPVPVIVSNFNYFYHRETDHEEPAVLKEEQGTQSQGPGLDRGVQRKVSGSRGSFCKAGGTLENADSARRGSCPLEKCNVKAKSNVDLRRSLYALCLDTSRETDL

The target of one data set is hERG (KCNH2) (Homo sapiens, UniProt Q12809). Nature of the data set: Inhibition of human Potassium channel HERG expressed in Xenopus oocytes at 10 uM. To be noted: Xenopus oocytes expressing human hERG. It counts as cell-based, Oocyte. On the technique in general: Block of hERG is tested as a sign of cardiac risk.
hERG (KCNH2), sequence (Q12809 whole entry): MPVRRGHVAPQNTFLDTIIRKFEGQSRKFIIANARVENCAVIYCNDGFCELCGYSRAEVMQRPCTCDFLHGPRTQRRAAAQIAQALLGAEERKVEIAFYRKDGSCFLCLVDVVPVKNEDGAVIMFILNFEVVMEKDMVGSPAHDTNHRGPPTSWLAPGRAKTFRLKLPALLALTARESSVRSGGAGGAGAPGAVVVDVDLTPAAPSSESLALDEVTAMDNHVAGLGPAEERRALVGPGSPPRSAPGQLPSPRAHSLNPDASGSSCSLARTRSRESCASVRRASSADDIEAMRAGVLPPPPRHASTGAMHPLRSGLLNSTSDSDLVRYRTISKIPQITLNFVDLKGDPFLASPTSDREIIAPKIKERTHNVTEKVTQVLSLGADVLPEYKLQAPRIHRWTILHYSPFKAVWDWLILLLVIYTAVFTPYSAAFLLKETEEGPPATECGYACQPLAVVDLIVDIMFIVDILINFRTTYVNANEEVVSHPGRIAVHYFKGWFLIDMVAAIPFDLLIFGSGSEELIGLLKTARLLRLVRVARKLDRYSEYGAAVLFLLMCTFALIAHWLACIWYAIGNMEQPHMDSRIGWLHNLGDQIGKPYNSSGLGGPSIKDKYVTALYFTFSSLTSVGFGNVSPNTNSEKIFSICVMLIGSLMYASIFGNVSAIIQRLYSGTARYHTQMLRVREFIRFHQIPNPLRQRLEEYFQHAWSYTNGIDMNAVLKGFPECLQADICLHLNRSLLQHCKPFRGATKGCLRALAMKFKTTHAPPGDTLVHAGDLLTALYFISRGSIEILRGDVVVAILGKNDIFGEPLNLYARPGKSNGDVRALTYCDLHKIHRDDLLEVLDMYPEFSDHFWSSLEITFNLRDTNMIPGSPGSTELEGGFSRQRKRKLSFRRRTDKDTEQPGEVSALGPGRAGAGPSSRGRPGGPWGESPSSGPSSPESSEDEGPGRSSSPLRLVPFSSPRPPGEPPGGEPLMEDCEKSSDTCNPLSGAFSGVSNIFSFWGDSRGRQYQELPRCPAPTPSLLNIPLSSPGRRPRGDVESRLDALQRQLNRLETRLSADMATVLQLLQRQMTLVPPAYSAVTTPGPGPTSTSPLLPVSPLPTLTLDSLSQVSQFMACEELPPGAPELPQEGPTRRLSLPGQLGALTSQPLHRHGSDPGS
In the case of `C[C@H](OC(=O)NCc1ccccc1-c1ccccc1C(=O)NCCc1ccccn1)c1ccccc1`, the inhibition at 10 µM is 11%.

`O=C(NCc1ccccc1-c1ccccc1C(=O)NCCc1ccccn1)OCc1ccccc1`: the inhibition at 10 µM was determined as 7%.

The target of another data set is Potassium voltage-gated channel subfamily A member 3 (Homo sapiens, UniProt P22001). Nature of the data set: Inhibition of human voltage-gated potassium channel subunit Kv1.3 expressed in Xenopus oocytes. It counts as cell-based, Oocyte.
Potassium voltage-gated channel subfamily A member 3, sequence (P22001 whole entry): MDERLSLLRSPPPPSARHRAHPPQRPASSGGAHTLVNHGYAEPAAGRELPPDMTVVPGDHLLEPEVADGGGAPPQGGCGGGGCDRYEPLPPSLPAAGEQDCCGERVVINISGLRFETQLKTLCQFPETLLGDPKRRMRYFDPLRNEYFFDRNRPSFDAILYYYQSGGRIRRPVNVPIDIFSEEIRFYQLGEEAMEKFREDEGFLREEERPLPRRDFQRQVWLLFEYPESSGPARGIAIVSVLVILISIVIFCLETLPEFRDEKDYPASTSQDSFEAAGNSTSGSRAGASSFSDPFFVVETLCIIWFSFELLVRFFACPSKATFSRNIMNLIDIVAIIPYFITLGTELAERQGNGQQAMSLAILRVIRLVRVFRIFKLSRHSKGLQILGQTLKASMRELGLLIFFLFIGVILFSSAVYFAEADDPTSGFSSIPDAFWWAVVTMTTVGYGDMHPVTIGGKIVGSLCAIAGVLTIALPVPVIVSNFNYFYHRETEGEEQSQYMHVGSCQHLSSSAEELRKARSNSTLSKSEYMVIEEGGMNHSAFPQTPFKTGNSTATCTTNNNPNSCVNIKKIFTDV
Conditions: not given
In a few lines:
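Kv1.3 was expressed in Xenopus oocytes and recorded by two-microelectrode voltage clamp, handled like the Kv1.5 assay. Compounds were diluted from a 10 mM DMSO stock into ND96 superfusate. Percent inhibition of the control current at 3–4 concentrations was fitted with a variable-slope dose–response equation to give IC50.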
On to `C[C@H](OC(=O)NCc1ccccc1-c1ccccc1C(=O)NCCc1ccccn1)c1ccccc1`, for which the IC50 amounted to 500 nM.

`O=C(NCc1ccccc1-c1ccccc1C(=O)NCCc1ccccn1)OCc1ccccc1` gave an IC50 of 2300 nM.

The next data set addresses T1, Potassium voltage-gated channel subfamily A member 5 (Homo sapiens, UniProt P22460). Nature of the data set: Inhibition of human voltage-gated potassium channel subunit Kv1.5 expressed in Xenopus oocytes. It counts as cell-based, Oocyte.
Conditions: not given
The procedure, abridged:
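Compounds came from a 10 mM DMSO stock diluted into ND96. Read-out was percent inhibition of the compound-free control current. For IC50, 3–4 concentrations were each tested at least twice and fitted with a variable-slope Hill equation.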
Regarding `CC(C)CCNC(=O)c1ccncc1-c1ccccc1CNC(=O)OCc1ccccc1`, half-maximal inhibition (IC50) required 12000 nM.

Turning to `CC(C)CCNC(=O)c1cccnc1-c1ccccc1CNC(=O)OCc1ccccc1`, the IC50 came out at 7800 nM.

In the case of `C[C@@H](CC(=O)NCc1ccccc1-c1ccccc1C(=O)NCCc1ccccn1)c1ccccc1`, the IC50 was 1000 nM.

In the case of `O=C(NCc1ccccc1-c1ccccc1C(=O)NCc1ccc(F)cc1F)OCc1ccccc1`, half-maximal inhibition (IC50) was put at 1200 nM.

`O=C(NC1CCCCC1)c1cccc2cccc(NS(=O)(=O)c3ccc(Cl)cc3)c12`: the IC50 is 9500 nM.

`CC(C)CCNC(=O)c1ccccc1-c1ccccc1CNCCc1ccccc1` yielded an IC50 of 4000 nM.

As for `Cc1cccc(CNC(=O)OCc2ccccc2)c1-c1c(C)cccc1C(=O)NCCC(C)C`, the IC50 was 1000 nM and 1300 nM.

`CN(C)CC(C)(C)CNC(=O)c1ccccc1-c1ccccc1CNC(=O)OCc1ccccc1` registered an IC50 of 2200 nM.

For `CC(C)CCNC(=O)c1ccccc1-c1ccncc1CNC(=O)OCc1ccccc1`, the IC50 is 7000 nM.

As to `Cc1cccc(CNC(=O)OCc2ccccc2)c1-c1c(C)cccc1C(=O)NCCc1ccccn1`, the IC50 came to 1700 nM.

A further data set concerns the target T1, Potassium voltage-gated channel subfamily A member 5. Kind of data set: Inhibition of human voltage-gated potassium channel subunit Kv1.5 expressed in Xenopus oocytes at 10 uM. It counts as cell-based. The conditions noted are these: Oocyte. The procedure, abridged: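 Human Kv1.5 cRNA (0.2–0.5 ng) was injected into Xenopus oocytes kept at 18 °C. […] Compounds came from a 10 mM DMSO stock diluted into ND96. Read-out was percent inhibition of the compound-free control current. For IC50, 3–4 concentrations were each tested at least twice and fitted with a variable-slope Hill equation.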
Turning to `COc1ccc(S(=O)(=O)NC(=O)NCc2ccccc2-c2ccccc2C(=O)NCc2ccc(F)cc2F)cc1`, the inhibition was found to be 7%.

Turning to `CC(C)CCOC(=O)c1ccccc1-c1ccccc1CNC(=O)OCc1ccccc1`, the inhibition came to 8%.
